# FGF22 binding = binders of human FGF22 protein, primary screen, FGF22 synaptogenesis inhibitor project, biophysical, thermal shift, single point. AID 651658, 2012. activity (Tm shift, normalised), % at 9.99 µM. actives 1.5% (n = 340,000). recombinant FGF22 thermal shift, SYPRO orange fluorescence; percent of sucrose octasulfate shift, DMSO zero;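 active means mean Tm shift, scaled 0 neutral to 100 positive control, at about 1.3% or above, every replicate too, limit read from the data; inconclusive means no clear call, values can overlap the other calls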
# Target sequence (Q9HCT0 whole entry, looked up): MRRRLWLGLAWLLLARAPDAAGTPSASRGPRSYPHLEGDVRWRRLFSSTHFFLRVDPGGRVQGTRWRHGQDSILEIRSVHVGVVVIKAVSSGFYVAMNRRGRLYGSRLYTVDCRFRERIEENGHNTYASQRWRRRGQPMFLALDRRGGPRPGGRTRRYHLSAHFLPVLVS
# ARNT-TACC3 inh = disruptors of ARNT/TACC3 protein interaction, primary screen, biochemical, AlphaScreen, single concentration | Transforming acidic coiled-coil-containing protein 3 (Homo sapiens), Q9Y6A5 | AlphaScreen His-ARNT PAS-B/GST-TACC3 binding, luminescence; TACC3 fragment carries E629A point mutation | inhibition, % at 9.99 µM | actives 0.66% (n = 390,000) | AID 623870, 2012;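 active means mean inhibition of replicates at least 50% and at least half of replicates each reaching 50%; inconclusive means half or more replicates reach 50% but mean below 50%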;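 further: 0% = complete ARNT plus TACC3 wells and 100% = ARNT alone without TACC3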
# FN deposit inh = inhibitors of fibronectin matrix deposition, primary screen, AH1F cells, Alexa488-fibronectin fluorescence, plate reader; AH1F fibroblasts, overnight; inhibition, % at 12.6 µM; actives 0.086% (n = 350,000);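 active means mean inhibition across replicates of 30% or more, regardless of how many single replicates reach that level; inconclusive means mean under 30% yet at least half of replicates reach 30%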;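 further: positive control wells lacked labelled fibronectin entirely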
#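 material = AH1F fibroblast monolayer depositing Alexa488-labelled fibronectin into matrix | amount = 10000 AH1F cells/well | buffer or medium = DMEM plus 2% serum, read in PBS | incubation = 1 h cell adhesion before compound, then overnight fibronectin incubation | detection = fluorescence at 485 nm excitation, 525 nm emission | evaluation = percent inhibition as loss of matrix-bound fibronectin fluorescence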
# SIRT5 inh = SIRT5 desuccinylase inhibitors, primary screen, biochemical, fluorescence imaging, single point, set 5 | actives 1.1% (n = 330,000) | Purified SirT5, succinyl-peptide AMC, trypsin-coupled fluorescence | inhibition, % at 15 µM; in the data active means inhibition above about 15%; inconclusive means no clear call, values can overlap the other calls
# Target sequence (Q9NXA8 whole entry, looked up): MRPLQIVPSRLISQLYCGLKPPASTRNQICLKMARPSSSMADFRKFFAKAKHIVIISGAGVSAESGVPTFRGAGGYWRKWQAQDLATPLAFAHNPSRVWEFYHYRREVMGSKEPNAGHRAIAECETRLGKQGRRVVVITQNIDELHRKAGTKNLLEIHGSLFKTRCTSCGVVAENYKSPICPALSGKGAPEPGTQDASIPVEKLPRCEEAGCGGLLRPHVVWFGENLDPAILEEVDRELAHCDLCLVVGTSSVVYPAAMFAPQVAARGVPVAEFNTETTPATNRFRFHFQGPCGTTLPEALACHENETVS
# DENV2 CPE rescue = inhibitors of DENV2 cytopathic effect, primary screen, cell-based, plate reader, single concentration | DENV2-infected cells, cytopathic effect rescue | CPE inhibition, % at 9.99 µM | actives 1.7% (n = 350,000) | AID 651640, 2012; in the data active means CPE inhibition above about 20%, passing the limit was not always enough; inconclusive means no clear call, values can overlap the other calls; tested in BHK-21 cells;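 further: 0% = median of neutral control wells and 100% = median of positive control wells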
# Xi reactivation = activators of inactive X chromosome reactivation, primary screen, imaging, XiGFP fibroblasts, GFP high-content imaging, set 2. XiGFP mouse fibroblasts, % GFP-positive cells imaging, 3 d; cells co-treated with 5-aza-dC sensitizer; scaled so ellipticine positive control = 100%. activation, % at 7.58 µM. actives 0.055% (n = 360,000);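 active means mean normalized replicate activation at least 10% and every replicate at or above 10%; inconclusive means only one of the two criteria met; inactive means mean below 10% and not all replicates reach 10%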;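 further: 0% = median of on-plate neutral control wells and 100% = ellipticine 6 µM median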
#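 Assay system – SV40-immortalized XiGFP fibroblast cells, line 68-5-11 · Buffer or medium – DMEM supplemented with 5-aza-dC as sensitizing agent · Dosing – one concentration, pinned · Benchmarks – positive control ellipticine, 6 µM final · Times – 3 days compound exposure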
# Numbers without * were called inactive; ? = inconclusive; . = no result shown. This is a sample that favours compounds with a hit; in the whole collection about 3.8% have one here.
SMILES,FGF22 binding,ARNT-TACC3 inh,FN deposit inh,SIRT5 inh,DENV2 CPE rescue,Xi reactivation
O=S(=O)(c1ccc(N2CCCC2)nc1)N1CCCC1,0.0,-2.1,-7.8,-2.9,-8.1,0.0
CN1[C@@H]2Cn3c(ccc(/C=C/c4ccccc4)c3=O)[C@H]1[C@@H](C(=O)NC1CCCCC1)[C@@H]2CO,.,.,.,-47.8,?,0.0
O=C(COc1cccnc1[N+](=O)[O-])Nc1ccccc1Sc1ccccc1,0.0,-4.0,-8.5,.,32.5*,0.2
c1ccc(N2CCN(Cc3ccc4c(c3)OCO4)CC2)nc1,-0.1,.,-5.6,-3.1,-2.1,-0.2
COc1ccc(NC(=O)Nc2ccc3c(c2)CC(=O)N([C@H](C)CO)C[C@H](C)[C@H](CN(C)S(=O)(=O)c2ccc(C)cc2)O3)cc1,.,.,.,.,.,0.2
O=C(NCc1ccc(Cl)cc1)c1cc([N+](=O)[O-])ccc1Cl,43.0*,-2.4,7.1,-1.4,0.4,0.0
CN(C)CC(=O)Nc1ccc2c(c1)[C@H]1C[C@H](CC(=O)NCc3ccccc3)O[C@H](CO)[C@H]1O2,0.7,-6.7,8.2,-0.9,-14.8,0.0
CCCC#Cc1ccc([C@@H]2[C@@H](CO)N(C(=O)C3CC3)[C@H]2C#N)cc1,-0.2,4.3,8.0,4.0,62.6*,-0.1
CN=C(N)NCCC[C@H](N)C(=O)O,0.1,-3.6,4.4,0.5,7.6,0.1
O=C(N/N=C/c1ccc(O)cc1O)NC12CC3CC(CC(C3)C1)C2,-0.2,-7.4,5.8,1.2,50.5*,0.0
Clc1cccc(Cl)c1Cn1cnc2c(NCc3ccco3)ncnc21,0.1,-9.0,.,-0.9,-3.9,.
CC(=O)N(C)C[C@H]1Oc2c(NS(C)(=O)=O)cccc2C(=O)N(C)C[C@H]1C,.,.,-10.5,.,.,0.0
O=C(N/N=C/c1ccccn1)C(=O)N1CCCCCC1,0.1,53.2*,-4.3,-2.9,1.5,0.3
COc1ccccc1CN(C)C(=O)c1cnc(C)cn1,0.1,-27.3,6.5,-2.2,5.8,0.2
C[C@@H]1CN([C@@H](C)CO)S(=O)(=O)c2ccc(C#CC3CC3)cc2O[C@H]1CN(C)Cc1ccc(F)cc1,-0.1,-8.8,5.9,11.2,-4.6,18.4*
CC(C)C[C@H]1COc2cc(N3CC[C@H](O)C3)ccc2S(=O)(=O)N1,-0.2,.,7.4,33.0*,?,0.0
Cc1ccc(-n2[nH]c(C)c(/C=N/NC(=O)c3ccc(O)cc3O)c2=O)cc1,.,62.1*,.,.,.,.
C[C@H](NC(=O)C[C@@H]1CC[C@H]2[C@@H](COc3ccc(NS(=O)(=O)c4ccc(Cl)cc4)cc3C(=O)N2C)O1)c1ccccc1,0.3,-6.4,1.0,0.6,6.0,0.0
COc1ccccc1NC(=O)CSc1ccc(-c2ccc(-n3cccn3)cc2)nn1,0.0,1.2,-10.4,-3.4,2.7,0.2
CC(C)CC1NC(=O)c2cc3ccccc3cc2-n2c1nc1ccc(F)cc1c2=O (centres undefined),-0.1,.,-7.2,0.7,10.8,-0.2
Nc1ccc(C(CC(=O)O)n2cccc2)cc1 (centres undefined),0.7,-8.5,4.1,21.0*,-3.3,0.9
COc1cc(CC(NC(C)=O)C(=O)NC2CCN(C(=O)Nc3ccccc3C)CC2)cc(OC)c1 (centres undefined),-0.2,-5.6,-8.0,16.9*,5.1,0.0
Cc1ccc(NC(=O)CSC2=NN3CCCC(=O)N=C3S2)c(C)c1,-0.1,-4.5,1.6,-1.3,1.1,0.1
COc1ccccc1NS(=O)(=O)c1cccc(C(=O)N/N=C/c2ccc(OCC(=O)O)cc2)c1,0.6,-2.2,6.8,4.0,7.0,0.4
CCOc1ccc(NC(C)=O)cc1[N+](=O)[O-],43.4*,-6.1,-2.9,-5.8,-0.7,0.0
SMILES,FGF22 binding,ARNT-TACC3 inh,FN deposit inh,SIRT5 inh,DENV2 CPE rescue,Xi reactivation
CC(OC(=O)c1ccccc1NCCO)C(=O)NC1CCCCC1C (centres undefined),-0.2,-1.3,9.3,-6.3,68.9*,0.4
O=[N+]([O-])c1ccc(O)c(/C=N/Nc2ccccn2)c1,0.2,61.1*,5.2,-9.2,-0.4,5.0
CC(C)(C)c1ccc(C(=O)c2c[nH]c(C(=O)NCCCN3CCOCC3)c2)cc1,.,-7.8,-3.8,.,.,.
O=C(c1ccc2c(c1)OCO2)N1CC2(C1)[C@H](c1ccccc1)[C@@H](CO)N2C(=O)C1CC1,.,.,0.7,0.0,12.0,0.0
O=C(CCN1CCCCC1)N[C@H]1C=C[C@@H](CC(=O)N2CCC(Cc3ccccc3)CC2)O[C@H]1CO,-0.1,-13.4,1.0,-1.0,-0.2,-0.1
CCCC#Cc1ccc2c(c1)O[C@@H](CN(C)C(=O)Nc1ccccc1F)[C@H](C)CN([C@H](C)CO)S2(=O)=O,-0.4,-3.7,5.0,20.4*,-3.3,0.8
COCC(=O)N1CC2(CN(S(C)(=O)=O)C2)c2c(n(C)c3cc(OC)ccc23)[C@H]1CO,.,.,-3.2,.,.,0.1
CN(C)S(=O)(=O)c1cccc(NC(=O)c2cc3c(=O)n4ccccc4nc3s2)c1,0.1,22.5,-1.2,16.0*,-2.1,0.0
C[C@@H]1CN([C@@H](C)CO)C(=O)c2cc(C#CC3CCCCC3)cnc2O[C@@H]1CN(C)C(=O)Nc1ccccc1,-0.1,3.3,-31.4,16.4*,-2.2,-0.3
N#CC(=C(O)COC(=O)c1ccc2c(c1)OCCO2)c1nc2ccccc2[nH]1,0.0,8.9,0.4,.,-2.5,0.0
COc1ccc(CNC(=O)C[C@H]2C=C[C@@H](NS(=O)(=O)c3cccc(OC)c3)[C@H](CO)O2)cc1,-0.2,1.3,.,-4.4,0.5,-0.2
C[C@@H]1CN([C@H](C)CO)C(=O)c2cc(NC(=O)CCN3CCOCC3)ccc2O[C@H]1CN(C)Cc1ccc(Cl)c(Cl)c1,-0.3,17.1,.,-3.5,-4.3,0.3
CC(=O)NC[C@@H]1[C@@H](c2ccc(-c3ccccc3F)cc2)[C@@H](CO)N1CCC(F)(F)F,.,.,3.7,25.5*,4.3,-0.1
O=c1[nH]cc(CN2CCOCC2)c(=O)[nH]1,43.1*,-5.5,0.1,.,-5.0,-0.1
CCCC(=O)Nc1ccc2c(c1)OC[C@H](C)N(CCC(F)(F)F)C[C@@H](C)[C@@H](OC)CN(C)C2=O,-0.3,-4.2,-0.7,5.0,-1.2,0.0
C[C@@H]1CCCCO[C@H](CN(C)Cc2ccc(C(F)(F)F)cc2)[C@@H](C)CN([C@@H](C)CO)C(=O)c2cc(NC(=O)CCC(F)(F)F)ccc2O1,0.3,-3.7,.,2.9,20.5*,-0.9

# Assay outcomes (PubChem BioAssay)
